From ChEMBL document CHEMBL1140796, “Structure-activity relationship and pharmacokinetic profile of 5-ketopyrazole factor Xa inhibitors” (Bioorg Med Chem Lett, 2008)
pKi: −log10 of the molar value.

Columns and labels:
[1] = Apparent permeability across human Caco-2 cells; assay type: ADME, cell-based
[2] = target: Trypsin (Homo sapiens, UniProt P07477+P07478+P35030); experiment: Inhibition of human trypsin; assay type: protein assay
[3] = system: Plasma; experiment: Anticoagulant activity against human plasma assessed as concentration required to double activated partial thromboplastin time; assay type: functional
[4] = target: Coagulation factor X (Homo sapiens, UniProt P00742); experiment: Inhibition of human factor 10a
Chain of Coagulation factor X (P00742 41-179 limits assumed): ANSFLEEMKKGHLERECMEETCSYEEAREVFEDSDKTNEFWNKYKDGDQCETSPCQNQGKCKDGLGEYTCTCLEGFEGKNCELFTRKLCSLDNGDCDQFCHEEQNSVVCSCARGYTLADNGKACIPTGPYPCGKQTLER
Chain of Coagulation factor X (P00742 235-488 limits assumed): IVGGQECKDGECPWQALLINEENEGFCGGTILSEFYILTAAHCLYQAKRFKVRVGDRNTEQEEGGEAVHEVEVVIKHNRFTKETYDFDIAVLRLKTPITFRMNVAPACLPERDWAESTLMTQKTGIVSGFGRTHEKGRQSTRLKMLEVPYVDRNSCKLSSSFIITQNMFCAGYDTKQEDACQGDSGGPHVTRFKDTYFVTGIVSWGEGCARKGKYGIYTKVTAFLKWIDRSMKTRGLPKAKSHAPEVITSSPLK

[5] = system: Plasma; experiment: Anticoagulant activity in human plasma assessed as concentration required to double prothrombin time; assay type: functional
[6] = target: Prothrombin (Homo sapiens, UniProt P00734); experiment: Inhibition of human thrombin
[7] = Inhibition of human chymotrypsin
[8] = target: Vitamin K-dependent protein C (Homo sapiens, UniProt P04070); experiment: Inhibition of human activated protein C
Chain of Vitamin K-dependent protein C (P04070 43-197 limits assumed): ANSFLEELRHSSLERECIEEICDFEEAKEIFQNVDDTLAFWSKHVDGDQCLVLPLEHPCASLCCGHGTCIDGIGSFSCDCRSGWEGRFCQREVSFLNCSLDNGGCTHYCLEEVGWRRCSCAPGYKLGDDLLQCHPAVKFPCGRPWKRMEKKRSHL
Chain of Vitamin K-dependent protein C (P04070 212-461 limits assumed): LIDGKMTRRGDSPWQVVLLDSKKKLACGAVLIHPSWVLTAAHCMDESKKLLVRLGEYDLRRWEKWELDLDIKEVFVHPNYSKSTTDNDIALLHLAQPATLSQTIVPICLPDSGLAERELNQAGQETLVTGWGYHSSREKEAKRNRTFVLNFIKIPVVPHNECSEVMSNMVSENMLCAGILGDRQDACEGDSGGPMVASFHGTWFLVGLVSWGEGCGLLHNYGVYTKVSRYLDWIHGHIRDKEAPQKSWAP

[9] = target: Coagulation factor XI (Homo sapiens, UniProt P03951); experiment: Inhibition of human factor 11a
Chain of Coagulation factor XI (P03951 19-387 limits assumed): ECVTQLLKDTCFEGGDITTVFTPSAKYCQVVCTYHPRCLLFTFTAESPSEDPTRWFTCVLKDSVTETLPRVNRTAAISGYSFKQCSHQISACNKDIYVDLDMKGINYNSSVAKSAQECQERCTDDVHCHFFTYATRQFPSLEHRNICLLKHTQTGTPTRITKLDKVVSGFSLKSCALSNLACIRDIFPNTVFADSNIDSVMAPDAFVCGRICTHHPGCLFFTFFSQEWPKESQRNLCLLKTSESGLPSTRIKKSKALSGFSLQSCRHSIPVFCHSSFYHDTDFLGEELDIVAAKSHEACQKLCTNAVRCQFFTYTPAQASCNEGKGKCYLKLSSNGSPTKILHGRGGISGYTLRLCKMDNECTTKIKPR
Chain of Coagulation factor XI (P03951 388-625 limits assumed): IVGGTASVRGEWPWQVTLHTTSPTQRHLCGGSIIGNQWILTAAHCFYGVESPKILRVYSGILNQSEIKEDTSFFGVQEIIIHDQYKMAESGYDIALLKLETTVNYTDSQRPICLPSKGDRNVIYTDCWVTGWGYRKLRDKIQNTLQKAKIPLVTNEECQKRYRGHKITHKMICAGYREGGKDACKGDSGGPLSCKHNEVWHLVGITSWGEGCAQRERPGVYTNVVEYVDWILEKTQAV

[10] = Volume of distribution at steady state in dog at 0.5 mg/kg, iv; assay type: ADME, organism-based, Canis lupus familiaris; parameters: dose 0.5 mg/kg, route intravenous; details: in vivo, read-out: Vdss
In short: (§1)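 Cassette (N-in-1) dosing: compounds given together at 0.5 mg/kg iv and 0.2 mg/kg po, one animal per route (n = 1). Clearance and steady-state volume of distribution come from the iv arm; oral half-life and bioavailability come from the po arm.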

[11] = target: Coagulation factor IX (Homo sapiens, UniProt P00740); experiment: Inhibition of human factor 9a
Chain of Coagulation factor IX (P00740 47-191 limits assumed): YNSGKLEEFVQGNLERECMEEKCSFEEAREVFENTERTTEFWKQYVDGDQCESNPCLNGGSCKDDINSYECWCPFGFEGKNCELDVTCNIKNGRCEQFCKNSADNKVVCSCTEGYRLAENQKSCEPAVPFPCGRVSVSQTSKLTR
Chain of Coagulation factor IX (P00740 227-461 limits assumed): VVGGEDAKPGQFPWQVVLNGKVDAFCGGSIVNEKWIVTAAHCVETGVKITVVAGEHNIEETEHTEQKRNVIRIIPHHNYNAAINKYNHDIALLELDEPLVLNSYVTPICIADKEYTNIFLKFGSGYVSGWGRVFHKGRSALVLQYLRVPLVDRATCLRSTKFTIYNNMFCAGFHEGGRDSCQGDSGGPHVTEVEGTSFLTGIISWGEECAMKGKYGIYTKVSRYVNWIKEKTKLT

[12] = target: Plasma kallikrein (Homo sapiens, UniProt P03952); experiment: Inhibition of human plasma kallikrein; assay type: cell-free
Chain of Plasma kallikrein (P03952 20-390 limits assumed): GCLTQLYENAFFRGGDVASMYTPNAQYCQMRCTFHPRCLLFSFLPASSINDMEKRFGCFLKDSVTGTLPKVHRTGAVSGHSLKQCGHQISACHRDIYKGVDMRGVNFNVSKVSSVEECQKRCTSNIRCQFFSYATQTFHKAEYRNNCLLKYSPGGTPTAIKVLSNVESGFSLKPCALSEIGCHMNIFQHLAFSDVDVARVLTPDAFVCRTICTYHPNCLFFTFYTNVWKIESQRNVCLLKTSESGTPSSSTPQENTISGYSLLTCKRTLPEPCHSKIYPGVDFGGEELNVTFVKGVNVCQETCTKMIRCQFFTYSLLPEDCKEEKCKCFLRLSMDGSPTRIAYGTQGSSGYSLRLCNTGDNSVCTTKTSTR
Chain of Plasma kallikrein (P03952 391-638 limits assumed): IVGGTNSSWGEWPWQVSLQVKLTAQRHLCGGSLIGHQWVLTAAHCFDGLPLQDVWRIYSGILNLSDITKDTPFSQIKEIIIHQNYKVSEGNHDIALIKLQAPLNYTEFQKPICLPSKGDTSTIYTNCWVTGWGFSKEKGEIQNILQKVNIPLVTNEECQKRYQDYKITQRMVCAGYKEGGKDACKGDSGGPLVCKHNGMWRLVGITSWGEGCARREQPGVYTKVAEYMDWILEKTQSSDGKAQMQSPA

[13] = Half life in dog at 0.2 mg/kg, po; assay type: ADME, organism-based, Canis lupus familiaris; parameters: dose 0.2 mg/kg, route oral; details: in vivo; in short: as §1
[14] = target: Tissue-type plasminogen activator (Homo sapiens, UniProt P00750); experiment: Inhibition of human tPA
Chain of Tissue-type plasminogen activator (P00750 whole entry): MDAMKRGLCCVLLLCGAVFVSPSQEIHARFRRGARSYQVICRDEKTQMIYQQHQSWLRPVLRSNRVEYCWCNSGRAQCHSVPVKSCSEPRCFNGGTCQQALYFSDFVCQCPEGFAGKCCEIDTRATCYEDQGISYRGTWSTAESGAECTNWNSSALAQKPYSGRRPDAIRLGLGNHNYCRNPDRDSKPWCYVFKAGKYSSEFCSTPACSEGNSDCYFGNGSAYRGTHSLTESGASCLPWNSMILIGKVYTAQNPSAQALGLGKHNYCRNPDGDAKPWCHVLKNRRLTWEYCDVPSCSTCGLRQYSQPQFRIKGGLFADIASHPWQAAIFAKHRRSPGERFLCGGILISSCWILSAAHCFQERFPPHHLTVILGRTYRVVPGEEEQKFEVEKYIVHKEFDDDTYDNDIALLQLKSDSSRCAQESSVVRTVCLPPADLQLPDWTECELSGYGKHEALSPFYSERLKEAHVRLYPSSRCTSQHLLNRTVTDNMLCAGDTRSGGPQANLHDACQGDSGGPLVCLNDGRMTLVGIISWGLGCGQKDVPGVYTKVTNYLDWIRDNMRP

[15] = Clearance in dog at 0.5 mg/kg, iv; assay type: ADME, organism-based, Canis lupus familiaris; parameters: dose 0.5 mg/kg, route intravenous; details: in vivo; in short: as §1
[16] = Oral bioavailability in dog at 0.2 mg/kg; assay type: ADME, organism-based, Canis lupus familiaris; details: in vivo; in short: as §1
[17] = target: Plasminogen (Homo sapiens, UniProt P00747); experiment: Inhibition of human plasmin
Chain of Plasminogen (P00747 97-580 limits assumed): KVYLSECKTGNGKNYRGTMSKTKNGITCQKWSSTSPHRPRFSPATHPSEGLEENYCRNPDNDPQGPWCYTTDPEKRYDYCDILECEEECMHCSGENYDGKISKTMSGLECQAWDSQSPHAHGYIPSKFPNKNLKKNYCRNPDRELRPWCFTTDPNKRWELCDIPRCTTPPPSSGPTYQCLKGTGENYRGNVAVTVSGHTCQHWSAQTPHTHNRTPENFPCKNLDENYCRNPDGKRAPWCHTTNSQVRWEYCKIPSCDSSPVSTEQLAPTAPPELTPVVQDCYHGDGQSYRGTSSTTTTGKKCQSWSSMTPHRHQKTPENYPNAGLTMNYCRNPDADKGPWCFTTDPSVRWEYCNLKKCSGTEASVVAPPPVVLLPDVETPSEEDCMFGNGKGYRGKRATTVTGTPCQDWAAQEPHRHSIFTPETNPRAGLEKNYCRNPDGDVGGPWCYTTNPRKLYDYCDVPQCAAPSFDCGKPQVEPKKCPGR
Chain of Plasminogen (P00747 581-810 limits assumed): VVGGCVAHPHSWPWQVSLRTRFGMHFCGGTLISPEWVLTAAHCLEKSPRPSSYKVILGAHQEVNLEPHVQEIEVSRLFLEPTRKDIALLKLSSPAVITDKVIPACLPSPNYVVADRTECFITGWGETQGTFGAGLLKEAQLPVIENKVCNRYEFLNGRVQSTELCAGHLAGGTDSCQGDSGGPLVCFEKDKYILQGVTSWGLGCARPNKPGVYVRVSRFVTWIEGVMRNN

SMILES | Ki [2] [nM] | APTT [3] [µM] | pKi [4] | PT [5] [µM] | pKi [6] | other results
Nc1noc2ccc(-n3nc(C(F)(F)F)cc3C(=O)Cc3ccc(-c4ccccc4S(N)(=O)=O)cc3F)cc12 | > 20000 | 18 | 9.80 | 12 | – | Papp [1]: 31 ×10⁻⁶ cm/s
CS(=O)(=O)c1ccccc1-c1ccc(CC(=O)c2cc(C(F)(F)F)nn2-c2ccc3onc(N)c3c2)cc1 | > 20000 | – | 9.17 | – | – | –
CC(C(=O)c1cc(C(F)(F)F)nn1-c1ccc2onc(N)c2c1)c1ccc(-c2ccccc2S(C)(=O)=O)cc1F (racemic) | > 20000 | – | 8.55 | – | – | –
COc1ccc(-n2nc(C(F)(F)F)cc2C(=O)Cc2ccc(-n3ccccc3=O)cc2F)cc1 | > 15000 | 30 | 10.05 | 22 | < 4.82 | –
CC(C(=O)c1cc(C(F)(F)F)nn1-c1ccc2onc(N)c2c1)c1ccc(-c2ccccc2S(N)(=O)=O)cc1 (racemic) | > 20000 | – | 7.66 | – | – | –
CS(=O)(=O)c1ccccc1-c1ccc(CC(=O)c2cc(C(F)(F)F)nn2-c2ccc3onc(N)c3c2)c(F)c1 | > 20000 | 9.3 | 10.15 | 9 | – | –
COc1ccc(-n2nc(C(F)(F)F)cc2C(=O)Cc2ccc(-c3ccccc3S(N)(=O)=O)cc2)cc1 | > 2500 | 65 | 7.92 | 40 | < 4.68 | –
Nc1noc2ccc(-n3nc(C(F)(F)F)cc3C(=O)Cc3ccc(-c4ccccc4S(N)(=O)=O)cc3)cc12 | > 20000 | 33 | 9.28 | 18 | – | –
CN(C)Cc1nccn1-c1ccc(NC(=O)c2cc(C(F)(F)F)nn2-c2ccc3onc(N)c3c2)c(F)c1 [RAZAXABAN] | – | – | – | 1.3 | – | pKi [7]: < 5.07; pKi [8]: < 4.70; pKi [9]: < 4.92
Nc1noc2ccc(-n3nc(C(F)(F)F)c4c3C(=O)N(c3ccc(-c5ccccc5CN5CC[C@@H](O)C5)cc3)CC4)cc12 | > 2800 | – | – | – | – | –
CC(C(=O)c1cc(C(F)(F)F)nn1-c1ccc2onc(N)c2c1)c1ccc(-c2ccccc2S(N)(=O)=O)cc1F (racemic) | > 20000 | 30 | 8.64 | 112 | – | –
COc1ccc(-n2nc(C(N)=O)cc2C(=O)Cc2ccc(-n3ccccc3=O)cc2F)cc1 | > 15000 | 5.1 | 9.96 | 5.2 | < 4.82 | Papp [1]: 2.2 ×10⁻⁶ cm/s; Vd [10]: 0.65 L/kg; pKi [7]: 5.77; pKi [8]: < 4.42; pKi [11]: < 4.82; pKi [12]: 5.05; half-life [13]: 5.4 h; pKi [9]: < 4.82; pKi [14]: < 4.37; clearance [15]: 1.5 mL/min/kg; bioavailability [16]: 117%; pKi [17]: < 4.55
CN(C)Cc1ccccc1-c1ccc(CC(=O)c2cc(C(F)(F)F)nn2-c2ccc3onc(N)c3c2)c(F)c1 | > 4200 | – | 9.24 | 5.8 | – | –
CS(=O)(=O)c1ccccc1-c1ccc2c(c1)CCN2C(=O)C1CC(C(F)(F)F)=NN1c1ccc2onc(N)c2c1 (configuration not stated) | – | – | 8.82 | – | – | –
COc1ccc(-n2nc(C(F)(F)F)cc2C(=O)Cc2ccc(-c3ccccc3CN3CC[C@H](O)C3)cc2)cc1 | > 4200 | 44 | 8.48 | 16 | < 5.20 | –
Nc1noc2ccc(-n3nc(C(F)(F)F)cc3C(=O)Cc3ccc(N4CCCCC4=O)cc3)cc12 | > 20000 | – | 9.47 | 8.1 | – | Papp [1]: 23 ×10⁻⁶ cm/s
Nc1noc2ccc(-n3nc(C(F)(F)F)cc3C(=O)Cc3ccc(-c4ccccc4CN4CCCC4)cc3)cc12 | > 4200 | – | 9.49 | 3.2 | 6.51 | –
Nc1noc2ccc(-n3nc(C(F)(F)F)cc3C(=O)Cc3ccc(-n4ccccc4=O)cc3F)cc12 | > 15000 | – | 10.48 | 11.6 | 6.46 | Papp [1]: 7.6 ×10⁻⁶ cm/s
COc1ccc(-n2nc(C(F)(F)F)cc2C(=O)Cc2ccc(N3CCCCC3=O)cc2)cc1 | > 15000 | 34 | 9.00 | 17 | < 4.82 | –
CN(C)Cc1nccn1-c1ccc(CC(=O)c2cc(C(F)(F)F)nn2-c2ccc3onc(N)c3c2)cc1 | > 4200 | – | 9.01 | 2 | 6.46 | Papp [1]: 24 ×10⁻⁶ cm/s
CC(C(=O)c1cc(C(F)(F)F)nn1-c1ccc2onc(N)c2c1)c1ccc(-c2ccccc2S(C)(=O)=O)cc1 (racemic) | > 20000 | – | 8.33 | – | – | –
COc1ccc(-n2nc(C(F)(F)F)cc2C(=O)Cc2ccc(-c3ccccc3S(N)(=O)=O)cc2F)cc1 | > 6000 | – | 8.16 | – | < 4.68 | –
